These results are taken from ChEMBL document CHEMBL1122757, “Angiotensin II: dependence of hormone affinity on the electronegativity of a single side chain” (1984).

The structures appear in SMILES notation. Square brackets hold non-standard residues; d marks the D form. Peptide text beside a SMILES is read from it. Sar = CNCC(=O)O

Experiment [1] has as its target T1, Type-1 angiotensin II receptor (Bos taurus) (UniProt P25104).
T1 sequence (whole entry): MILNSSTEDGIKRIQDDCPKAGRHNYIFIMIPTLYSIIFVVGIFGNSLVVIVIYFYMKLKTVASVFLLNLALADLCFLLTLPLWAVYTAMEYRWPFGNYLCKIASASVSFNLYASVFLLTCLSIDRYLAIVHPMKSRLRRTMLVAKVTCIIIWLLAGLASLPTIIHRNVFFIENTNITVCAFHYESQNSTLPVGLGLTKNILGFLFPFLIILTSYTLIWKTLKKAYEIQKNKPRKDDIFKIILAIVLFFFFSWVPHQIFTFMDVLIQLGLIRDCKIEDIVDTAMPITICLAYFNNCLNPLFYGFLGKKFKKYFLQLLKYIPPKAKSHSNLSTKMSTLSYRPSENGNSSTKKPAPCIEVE
The experiment can be described thus: Displacement of [3H]AT from angiotensin II receptor in bovine adrenocortical membranes. It counts as cell membranes. A digest of the protocol:
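Bovine adrenal glands taken fresh at slaughter, kept in ice-cold saline and dissected; purified adrenal microsomal membranes (~50-100 μg protein) in 100 μL assay buffer with [Sar1,(3',5'-3H2-4'-NH2)Phe4]AT at 5 × 10^-9 M. Competitor 10^-9 to 10^-4 M. Triplicate, 20 °C, 15 min. Filtration on nitrocellulose, scintillation counting. Nonspecific binding with 10^-4 M unlabeled AT. Specific binding as B/BO. At least nine independent experiments; RA given relative to standard.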
(Displacement assays read how much labelled ligand stays bound in the presence of the test substance.)

The species named for experiment [2] is Oryctolagus cuniculus. Nature of the experiment: In vitro biological activity on rabbit aorta strip. It counts as functional. Summed up: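 Isolated rabbit aorta strips under 2 g tension, adjusted during a 60–90-min equilibration, with bath fluid changed every 10–15 min. Peptides added to the tissue bath, concentrations stated as final bath concentrations. Contractile responses recorded with force-displacement transducers.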

Experiment [3] relates to Rattus norvegicus. Nature of the experiment: In vivo biological activity on the blood pressure of the anesthetized rat. It counts as functional.

In experiment [1], `CNCC(=O)N[C@@H](CCCN=C(N)N)C(=O)N[C@H](C(=O)N[C@@H](Cc1ccc(O)c(N)c1)C(=O)N[C@H](C(=O)N[C@@H](Cc1c[nH]cn1)C(=O)N1CCC[C@@H]1C(=O)N[C@@H](Cc1ccccc1)C(=O)O)C(C)C)C(C)C` showed an Activity of 132%. In the case of `CNCC(=O)N[C@@H](CCCN=C(N)N)C(=O)N[C@H](C(=O)N[C@@H](Cc1ccc(O)c([N+](=O)[O-])c1)C(=O)N[C@H](C(=O)N[C@@H](Cc1c[nH]cn1)C(=O)N1CCC[C@@H]1C(=O)N[C@@H](Cc1ccccc1)C(=O)O)C(C)C)C(C)C`, in experiment [1], the Activity was 75%. As to `CNCC(=O)N[C@@H](CCCN=C(N)N)C(=O)N[C@H](C(=O)N[C@@H](Cc1ccc(O)c(N=[N+]=[N-])c1)C(=O)N[C@H](C(=O)N[C@@H](Cc1c[nH]cn1)C(=O)N1CCC[C@H]1C(=O)N[C@@H](Cc1ccccc1)C(=O)O)C(C)C)C(C)C`, the Activity in experiment [2] and in experiment [3] was 63% in each case. As for `CNCC(=O)N[C@@H](CCCN=C(N)N)C(=O)N[C@H](C(=O)N[C@@H](Cc1ccc(O)c([N+](=O)[O-])c1)C(=O)N[C@H](C(=O)N[C@@H](Cc1c[nH]cn1)C(=O)N1CCC[C@H]1C(=O)N[C@@H](Cc1ccccc1)C(=O)O)C(C)C)C(C)C`, the Activity in experiment [2] turned out to be 38%; in experiment [3], 16%. The matching figures for `CNCC(=O)N[C@@H](CCCN=C(N)N)C(=O)N[C@H](C(=O)N[C@@H](Cc1ccc(S(=O)(=O)O)cc1)C(=O)N[C@H](C(=O)N[C@@H](Cc1c[nH]cn1)C(=O)N1CCC[C@H]1C(=O)N[C@@H](Cc1ccccc1)C(=O)O)C(C)C)C(C)C`: 0% and 0%. Molecule `CNCC(=O)N[C@@H](CCCN=C(N)N)C(=O)N[C@H](C(=O)N[C@@H](Cc1ccc(S)cc1)C(=O)N[C@H](C(=O)N[C@@H](Cc1c[nH]cn1)C(=O)N1CCC[C@H]1C(=O)N[C@@H](Cc1ccccc1)C(=O)O)C(C)C)C(C)C` displayed an Activity in experiment [2] of 0.9%. `CNCC(=O)N[C@@H](CCCN=C(N)N)C(=O)N[C@H](C(=O)N[C@@H](Cc1cc([N+](=O)[O-])c(O)c([N+](=O)[O-])c1)C(=O)N[C@H](C(=O)N[C@@H](Cc1c[nH]cn1)C(=O)N1CCC[C@@H]1C(=O)N[C@@H](Cc1ccccc1)C(=O)O)C(C)C)C(C)C` had an Activity in experiment [1] of 1.5%. On the same count and under the same terms, the same measure for `CNCC(=O)N[C@@H](CCCN=C(N)N)C(=O)N[C@H](C(=O)N[C@@H](Cc1ccc(S)cc1)C(=O)N[C@H](C(=O)N[C@@H](Cc1c[nH]cn1)C(=O)N1CCC[C@@H]1C(=O)N[C@@H](Cc1ccccc1)C(=O)O)C(C)C)C(C)C`: 0.5%. For `CNCC(=O)N[C@@H](CCCN=C(N)N)C(=O)N[C@H](C(=O)N[C@@H](Cc1ccc(N=[N+]=[N-])cc1)C(=O)N[C@H](C(=O)N[C@@H](Cc1c[nH]cn1)C(=O)N1CCC[C@H]1C(=O)N[C@@H](Cc1ccccc1)C(=O)O)C(C)C)C(C)C`, the Activity in experiment [2] came out at 0.3%.

For `CNCC(=O)N[C@@H](CCCN=C(N)N)C(=O)N[C@H](C(=O)N[C@@H](Cc1cc(I)c(N)c(I)c1)C(=O)N[C@H](C(=O)N[C@@H](Cc1c[nH]cn1)C(=O)N1CCC[C@@H]1C(=O)N[C@@H](Cc1ccccc1)C(=O)O)C(C)C)C(C)C`, in experiment [1], the Activity was 16%.

In experiment [1], `CNCC(=O)N[C@@H](CCCN=C(N)N)C(=O)N[C@H](C(=O)N[C@@H](Cc1ccc(O)cc1)C(=O)N[C@H](C(=O)N[C@@H](Cc1c[nH]cn1)C(=O)N1CCC[C@@H]1C(=O)N[C@@H](Cc1ccccc1)C(=O)O)C(C)C)C(C)C` (H-[Sar]RVYVH[dP]F-OH) returned an Activity of 100%. Same read-out and setting: with `CNCC(=O)N[C@@H](CCCN=C(N)N)C(=O)N[C@H](C(=O)N[C@@H](Cc1ccc(S(N)(=O)=O)cc1)C(=O)N[C@H](C(=O)N[C@@H](Cc1c[nH]cn1)C(=O)N1CCC[C@@H]1C(=O)N[C@@H](Cc1ccccc1)C(=O)O)C(C)C)C(C)C` the figure was 3.8%; with `CNCC(=O)N[C@@H](CCCN=C(N)N)C(=O)N[C@H](C(=O)N[C@@H](Cc1ccc(S(=O)(=O)O)cc1)C(=O)N[C@H](C(=O)N[C@@H](Cc1c[nH]cn1)C(=O)N1CCC[C@@H]1C(=O)N[C@@H](Cc1ccccc1)C(=O)O)C(C)C)C(C)C`, 0%. Turning to `CNCC(=O)N[C@@H](CCCN=C(N)N)C(=O)N[C@H](C(=O)N[C@@H](Cc1cc([N+](=O)[O-])c(O)c([N+](=O)[O-])c1)C(=O)N[C@H](C(=O)N[C@@H](Cc1c[nH]cn1)C(=O)N1CCC[C@H]1C(=O)N[C@@H](Cc1ccccc1)C(=O)O)C(C)C)C(C)C`, the values for the Activity in experiment [2] and in experiment [3] were 7.8% and 0.5%, respectively. `CNCC(=O)N[C@@H](CCCN=C(N)N)C(=O)N[C@H](C(=O)N[C@@H](Cc1cc(Cl)c(O)c(Cl)c1)C(=O)N[C@H](C(=O)N[C@@H](Cc1c[nH]cn1)C(=O)N1CCC[C@@H]1C(=O)N[C@@H](Cc1ccccc1)C(=O)O)C(C)C)C(C)C` returned an Activity in experiment [1] of 28%.

The molecule `CNCC(=O)N[C@@H](CCCN=C(N)N)C(=O)N[C@H](C(=O)N[C@@H](Cc1ccc([N+](=O)[O-])cc1)C(=O)N[C@H](C(=O)N[C@@H](Cc1c[nH]cn1)C(=O)N1CCC[C@@H]1C(=O)N[C@@H](Cc1ccccc1)C(=O)O)C(C)C)C(C)C` yielded an Activity in experiment [1] of 1.5%. On the same count and under the same terms, with `CNCC(=O)N[C@@H](CCCN=C(N)N)C(=O)N[C@H](C(=O)N[C@@H](Cc1ccc(N=[N+]=[N-])cc1)C(=O)N[C@H](C(=O)N[C@@H](Cc1c[nH]cn1)C(=O)N1CCC[C@@H]1C(=O)N[C@@H](Cc1ccccc1)C(=O)O)C(C)C)C(C)C` the figure was 2.6%. As to `CNCC(=O)N[C@@H](CCCN=C(N)N)C(=O)N[C@H](C(=O)N[C@@H](Cc1ccccc1)C(=O)N[C@H](C(=O)N[C@@H](Cc1c[nH]cn1)C(=O)N1CCC[C@@H]1C(=O)N[C@@H](Cc1ccccc1)C(=O)O)C(C)C)C(C)C`, in experiment [1], the Activity turned out to be 18%. Still for that read-out and setting: the same measure for `CNCC(=O)N[C@@H](CCCN=C(N)N)C(=O)N[C@H](C(=O)N[C@@H](Cc1ccc(N)cc1)C(=O)N[C@H](C(=O)N[C@@H](Cc1c[nH]cn1)C(=O)N1CCC[C@@H]1C(=O)N[C@@H](Cc1ccccc1)C(=O)O)C(C)C)C(C)C`: 28%. For the molecule `CNCC(=O)N[C@@H](CCCN=C(N)N)C(=O)N[C@H](C(=O)N[C@@H](Cc1ccc(O)c(Cl)c1)C(=O)N[C@H](C(=O)N[C@@H](Cc1c[nH]cn1)C(=O)N1CCC[C@H]1C(=O)N[C@@H](Cc1ccccc1)C(=O)O)C(C)C)C(C)C`, the Activity in experiment [2] turned out to be 103%; in experiment [3] it was 82%. The matching figures for `CNCC(=O)N[C@@H](CCCN=C(N)N)C(=O)N[C@H](C(=O)N[C@@H](Cc1ccc(O)cc1)C(=O)N[C@H](C(=O)N[C@@H](Cc1c[nH]cn1)C(=O)N1CCC[C@H]1C(=O)N[C@@H](Cc1ccccc1)C(=O)O)C(C)C)C(C)C` (H-[Sar]RVYVHPF-OH): 100% and 100%. The matching figures for `CNCC(=O)N[C@@H](CCCN=C(N)N)C(=O)N[C@H](C(=O)N[C@@H](Cc1ccc(N)cc1)C(=O)N[C@H](C(=O)N[C@@H](Cc1c[nH]cn1)C(=O)N1CCC[C@H]1C(=O)N[C@@H](Cc1ccccc1)C(=O)O)C(C)C)C(C)C`: 15% and 14%. Turning to `CNCC(=O)N[C@@H](CCCN=C(N)N)C(=O)N[C@H](C(=O)N[C@@H](Cc1cc(I)c(N)c(I)c1)C(=O)N[C@H](C(=O)N[C@@H](Cc1c[nH]cn1)C(=O)N1CCC[C@H]1C(=O)N[C@@H](Cc1ccccc1)C(=O)O)C(C)C)C(C)C`, the Activity is 2.7% in experiment [2] and 5.3% in experiment [3]. The molecule `CNCC(=O)N[C@@H](CCCN=C(N)N)C(=O)N[C@H](C(=O)N[C@@H](Cc1ccc(O)c(N=[N+]=[N-])c1)C(=O)N[C@H](C(=O)N[C@@H](Cc1c[nH]cn1)C(=O)N1CCC[C@@H]1C(=O)N[C@@H](Cc1ccccc1)C(=O)O)C(C)C)C(C)C` had an Activity in experiment [1] of 61%. As for `CNCC(=O)N[C@@H](CCCN=C(N)N)C(=O)N[C@H](C(=O)N[C@@H](Cc1cc(Cl)c(O)c(Cl)c1)C(=O)N[C@H](C(=O)N[C@@H](Cc1c[nH]cn1)C(=O)N1CCC[C@H]1C(=O)N[C@@H](Cc1ccccc1)C(=O)O)C(C)C)C(C)C`, the Activity in experiment [2] was determined as 22%; in experiment [3], 19%. The matching figures for `CNCC(=O)N[C@@H](CCCN=C(N)N)C(=O)N[C@H](C(=O)N[C@@H](Cc1ccc([N+](=O)[O-])cc1)C(=O)N[C@H](C(=O)N[C@@H](Cc1c[nH]cn1)C(=O)N1CCC[C@H]1C(=O)N[C@@H](Cc1ccccc1)C(=O)O)C(C)C)C(C)C`: 0% and 0.2%.

Regarding `CNCC(=O)N[C@@H](CCCN=C(N)N)C(=O)N[C@H](C(=O)N[C@@H](Cc1ccc(O)c(Cl)c1)C(=O)N[C@H](C(=O)N[C@@H](Cc1c[nH]cn1)C(=O)N1CCC[C@@H]1C(=O)N[C@@H](Cc1ccccc1)C(=O)O)C(C)C)C(C)C`, in experiment [1], the Activity was 87%.

Turning to `CNCC(=O)N[C@@H](CCCN=C(N)N)C(=O)N[C@H](C(=O)N[C@@H](Cc1ccc(S(N)(=O)=O)cc1)C(=O)N[C@H](C(=O)N[C@@H](Cc1c[nH]cn1)C(=O)N1CCC[C@H]1C(=O)N[C@@H](Cc1ccccc1)C(=O)O)C(C)C)C(C)C`, the Activity in experiment [2] is recorded as 3.2%; in experiment [3], 0.9%. Turning to `CNCC(=O)N[C@@H](CCCN=C(N)N)C(=O)N[C@H](C(=O)N[C@@H](Cc1ccc(O)c(N)c1)C(=O)N[C@H](C(=O)N[C@@H](Cc1c[nH]cn1)C(=O)N1CCC[C@H]1C(=O)N[C@@H](Cc1ccccc1)C(=O)O)C(C)C)C(C)C`, the Activity was 120% in experiment [2] and 184% in experiment [3].
